# Published values pooled from the literature.
# Protocols differ between the studies behind these lines.
# Target: Protein kinase C eta type (PRKCH, Homo sapiens, UniProt P24723)
Compound,read-out,technique,concentration,remaining binding [%]
F[C@@H]1CCN(c2nccc(-c3cnn4ncccc34)n2)C1,binding,,1 µM,100
CNC(=O)Nc1ccc2c(c1)CC[C@@]21OC(=O)N(CC(=O)N(Cc2ccc(F)cc2)[C@@H](C)C(F)(F)F)C1=O,cell-free assay,competition with immobilised ligand,1 µM,93
N[C@@H]1CCN(c2nccc(-c3cnn4ncccc34)n2)C1,binding,,1 µM,100
CCN1CCN(Cc2ccc(C(=O)Nc3ccc(C)c(Oc4ccc5c(c4)CC(=O)N5)c3)cc2C(F)(F)F)CC1,binding,competition with immobilised ligand,1 µM,100
O=C(Nc1c[nH]nc1C(=O)NC1CCNCC1)c1cc(F)cc(F)c1,binding,competition with immobilised ligand,1 µM,73
C[C@H](c1ccnc(Nc2nc3ccc(-c4cc(N(C)C)ncn4)cc3[nH]2)c1)N1CCN(C(=O)CC(F)(F)F)CC1,cell-free assay,competition with immobilised ligand,0.1 µM,84
COc1cnc(Nc2cccc(S(N)(=O)=O)c2)nc1N1CCN(c2ccccc2)CC1,binding,competition with immobilised ligand,1 µM,100
Cn1nc(C(=O)NCc2ccc(C(=O)O)cc2)cc1-c1ccc2[nH]ccc2c1,cell-free assay,competition with immobilised ligand,0.1 µM,84
FC(F)(F)Oc1cccc(-c2cnc3ccc(-c4ccncc4)nn23)c1,cell-free assay,competition with immobilised ligand,5 µM,91
c1cncc(-c2cccc(Nc3nccc(NC4CCCCC4)n3)c2)c1,binding,competition with immobilised ligand,10 µM,73
CN(C)c1ncc(F)c(-c2cnn3ncccc23)n1,binding,,1 µM,100
CC(=O)Nc1c(C(C)=O)c(=O)n(C)c2nc(-c3ccc(Cl)cc3Cl)c(-c3ccc(Cl)cc3)cc12,cell-free assay,competition with immobilised ligand,1 µM,100
C=CC(=O)N1CCC(C(=O)NCC(=O)N2CCN(c3nc(-c4cnc(N)nc4C(F)F)nc(N4CCOCC4)n3)CC2)CC1,binding,competition with immobilised ligand,1 µM,100
COc1ccnn2ncc(-c3ccnc(N(C)C)n3)c12,binding,,1 µM,92
Cc1cnc(Nc2ccc(C(=O)N3CCC(N4CCCC4)CC3)cc2)nc1-c1cc2ccccc2s1,binding,competition with immobilised ligand,1 µM,15
C[C@H]1CCN(c2nccc(-c3cnn4ncccc34)n2)C1,binding,,1 µM,93
O=C(c1ccc(Nc2ncc(Cl)c(-c3ccc(Cl)s3)n2)cc1)N1CCC(N2CCCC2)CC1,binding,competition with immobilised ligand,1 µM,46
COc1ncc2cc3ccccc3nc2c1C#N,cell-free assay,competition with immobilised ligand,5 µM,90
O=C(Nc1cnc(Oc2ccc(F)cc2)nc1)N1CCc2ncccc2[C@@H]1c1ccc(F)cc1,cell-free assay,competition with immobilised ligand,1 µM,76
O=C(c1ccc(Nc2ncc(Cl)c(-c3cc4ccccc4s3)n2)cc1)N1CCC(N2CCCC2)CC1,binding,competition with immobilised ligand,1 µM,12
CN(CCCC(F)(F)F)c1nccc(-c2cnn3ncccc23)n1,binding,,1 µM,89
C[C@@H]1CN(c2cc(-c3n[nH]c4ccc(OC5(C)CC5)cc34)ncn2)C[C@H](C)O1,cell-free assay,competition with immobilised ligand,0.1 µM,92
